From ChEMBL document CHEMBL2424606, “Selective cytotoxicity, inhibition of cell cycle progression, and induction of apoptosis in human breast cancer cells by sesquiterpenoids from Inula lineariifolia Turcz” (Eur J Med Chem, 2013)
The source made the active and inactive calls. The rule behind the calls is not given here.

Assays:
MCF7 [1] = test: Cytotoxicity against human MCF7 cells assessed as growth inhibition after 72 hrs by MTT assay; assay type: functional, cell-based; conditions: MCF7, 72 h
How it was run: (§1)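 3×10³ cells/well exposed 72 h to compound at 0, 1, 5, 10, 25, 50 μM, DMSO as vehicle control. MTT (5 mg/mL solution) added for 2–4 h at 37°C. Formazan dissolved in DMSO, absorbance read at 570 nm. Viability is mean OD relative to DMSO wells. IC50 from three separate experiments.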

MCF-10A = test: Cytotoxicity against human MCF10A cells assessed as growth inhibition after 72 hrs by MTT assay; assay type: cell-based; how it was run: as §1
MDA-MB-231 [2] = test: Cytotoxicity against human MDA-MB-231 cells assessed as growth inhibition after 72 hrs by MTT assay; assay type: functional, cell-based; conditions: MDA-MB-231, 72 h; how it was run: as §1
MCF7 [3] = test: Induction of apoptosis in human MCF7 cells assessed as apoptotic index at 5 uM after 48 hrs by annexin V-FITC/propidium iodide staining-based flow cytometric analysis relative to control; assay type: functional
How it was run: (§2)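 Treatment of 2–3×10⁵ cells with compound at 0, 1 or 5 μM for 48 h. Media plus cells collected, washed in serum-free medium, resuspended in Annexin V binding buffer. Stained with annexin V-FITC and propidium iodide 15 min in the dark at room temperature, then flow cytometry. Early (annexin only) and late (annexin+PI) apoptotic cells counted. Apoptotic index vs untreated cells. Means ± S.D., Student's t-test vs DMSO control.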

MDA-MB-231 [4] = test: Cell cycle arrest in human MDA-MB-231 cells assessed as accumulation at S phase at 2.5 uM after 24 hrs by propidium iodide staining-based flow cytometric analysis; assay type: functional
How it was run: (§3)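 Cells (2–3×10⁵) exposed to test compound at 0, 1 or 2.5 μM for 24 h. Trypsinized, PBS-washed, fixed in 95% ethanol at 4 °C overnight, RNAse-treated, propidium iodide-stained. DNA content measured by flow cytometry for phase distribution.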

MCF7 [5] = test: Induction of apoptosis in human MCF7 cells after 48 hrs by annexin V-FITC/propidium iodide staining-based flow cytometric analysis; assay type: functional, cell-based; how it was run: as §2
MDA-MB-231 [6] = test: Cell cycle arrest in human MDA-MB-231 cells assessed as accumulation at S phase after 24 hrs by propidium iodide staining-based flow cytometric analysis; assay type: functional; how it was run: as §3
MDA-MB-231 [7] = test: Cell cycle arrest in human MDA-MB-231 cells assessed as accumulation at G2/M phase after 24 hrs by propidium iodide staining-based flow cytometric analysis; assay type: functional; how it was run: as §3
MDA-MB-231 [8] = test: Induction of apoptosis in human MDA-MB-231 cells assessed as apoptotic index at 5 uM after 48 hrs by annexin V-FITC/propidium iodide staining-based flow cytometric analysis relative to control; assay type: functional; how it was run: as §2
MDA-MB-231 [9] = test: Cell cycle arrest in human MDA-MB-231 cells assessed as accumulation at G2/M phase at 2.5 uM after 24 hrs by propidium iodide staining-based flow cytometric analysis; assay type: functional; how it was run: as §3
MCF7 [10] = test: Cell cycle arrest in human MCF7 cells assessed as accumulation at G2/M phase after 24 hrs by propidium iodide staining-based flow cytometric analysis; assay type: functional; how it was run: as §3
MCF7 [11] = test: Cell cycle arrest in human MCF7 cells assessed as accumulation at G2/M phase at 2.5 uM after 24 hrs by propidium iodide staining-based flow cytometric analysis; assay type: functional; how it was run: as §3
MDA-MB-231 [12] = test: Induction of apoptosis in human MDA-MB-231 cells after 48 hrs by annexin V-FITC/propidium iodide staining-based flow cytometric analysis; assay type: functional, cell-based; how it was run: as §2

SMILES | IC50 (MCF7 [1]) [µM] | IC50 (MCF-10A) [µM] | IC50 (MDA-MB-231 [2]) [µM] | further results
C=C1C(=O)O[C@H]2C[C@@H](C)[C@@H]3C=CC(=O)[C@@]3(C)[C@@H](OC(C)=O)[C@H]12 [BIGELOVIN] | 2.1 | 26 | 2.3 | –
C=C1C(=O)O[C@@H]2CC(C)=C3[C@@H](OC(C)=O)C[C@@](C)(O)[C@@H]3C[C@H]12 [INUCHINENOLIDE B] | 15.5 | > 50 | 25.8 | –
CC(=O)O[C@H]1C(=O)[C@@]2(C)[C@H]([C@H](OC(=O)c3ccccc3)[C@]3(O)C[C@H](OC(=O)[C@H](O)[C@@H](NC(=O)c4ccccc4)c4ccccc4)C(C)=C1C3(C)C)[C@]1(OC(C)=O)CO[C@@H]1C[C@@H]2O [PACLITAXEL] | 0.0752 | 0.427 | 0.087 | –
C=C1C(=O)O[C@@H]2C[C@H](C)[C@@H]3[C@@H](OC(C)=O)C[C@H](O)[C@@]3(C)C[C@H]12 | 6.7 | > 50 | 12.9 | –
C=C1C(=O)O[C@@H]2/C=C(\C)CC/C=C(\CO)C[C@@H](O)[C@@H]12 [DEACETYLOVATIFOLIN] | 6.9 | 45.7 | 13.8 | –
C=C1C(=O)O[C@H]2C[C@H](C)[C@@]34C[C@@]5(C(=O)O[C@H]6/C=C(\C)CC/C=C(\CO)C[C@H](O)[C@@H]65)[C@@H](C(C)=C3C[C@H]12)[C@@H]4OC(C)=O | 3.7 | 26.4 | 5.7 | –
CC(=O)O[C@H]1C=C(CCO)[C@@H](C)C[C@H]2OC(=O)[C@@H](C)[C@@H]12 | > 50 | > 50 | > 50 | –
C=C1C[C@@H]2OC(=O)C(=C)[C@H]2C[C@@H]2[C@@H]1[C@@H](O)C[C@@]2(C)O | 13.7 | > 50 | 21.1 | –
C=C1C(=O)O[C@@H]2CC(C)=C3[C@@H](OC(C)=O)C[C@@](C)(O)[C@@H]3[C@@H](O)[C@H]12 | > 50 | > 50 | > 50 | –
C=C1C(=O)O[C@H]2C[C@H](C)[C@@]34C[C@@]5(C(=O)O[C@H]6C[C@@H](C)[C@@H]7[C@@H](OC(C)=O)C[C@H](O)[C@@]7(C)C[C@@H]65)[C@@H](C(C)=C3C[C@H]12)[C@@H]4O | 1.6 | 27.9 | 2.8 | fold change (FC) (MCF7 [3]): 7.6; Activity (MDA-MB-231 [4]): Active; Activity (MCF7 [5]): Dose-dependent effect; Activity (MDA-MB-231 [6]): Dose-dependent effect; Activity (MDA-MB-231 [7]): Dose-dependent effect; fold change (FC) (MDA-MB-231 [8]): 14.2; Activity (MDA-MB-231 [9]): Active; Activity (MCF7 [10]): Dose-dependent effect; Activity (MCF7 [11]): Active; Activity (MDA-MB-231 [12]): Dose-dependent effect
C=C1C(=O)O[C@@H]2CC(C)=C3[C@@H](C[C@H]12)[C@](C)(O)C[C@@H]3O | > 50 | > 50 | > 50 | –
C=C1C(=O)O[C@H]2C[C@H](C)[C@H]3[C@@H](O)C[C@@](C)(O)[C@@]34O[C@H]4[C@H]12 | > 50 | > 50 | > 50 | –
C=C1C(=O)O[C@H]2C[C@H](C)[C@@]34C[C@@]5(C(=O)O[C@H]6C=C(C)[C@H]7[C@@H](OC(C)=O)C[C@@](C)(O)[C@@H]7C[C@@H]65)[C@@H](C(C)=C3C[C@H]12)[C@@H]4O | 7.8 | > 50 | 16.5 | –
C=C1C(=O)O[C@H]2C=C(C)[C@@H]3[C@@H]([C@@H](O)[C@H]12)[C@](C)(O)C[C@@H]3OC(C)=O | 6.2 | > 50 | 11.4 | –
C[C@@H]1C2=C[C@H]3[C@@H](C[C@@]2(C)CC[C@@H]1O)OC(=O)[C@@H]3C | > 50 | > 50 | > 50 | –
C=C1C(=O)O[C@H]2C[C@H](C)[C@@]34C[C@@]5(C(=O)O[C@H]6C=C(C)[C@H]7[C@@H](OC(C)=O)C[C@@](C)(O)[C@@H]7C[C@@H]65)[C@@H](C(C)=C3C[C@H]12)[C@@H]4OC(C)=O | 3.4 | > 50 | 10.7 | –
